Data set [1] deals with T1, Indoleamine 2,3-dioxygenase 1 (Homo sapiens, UniProt P14902). Put plainly: Inhibition of recombinant human IDO1 expressed in Escherichia coli Rosetta (DE3) cells assessed as reduction in kynurenine production using L-tryptophan as substrate incubated for 20 mins by HPLC analysis.
Target sequence in this assay (P14902 whole entry): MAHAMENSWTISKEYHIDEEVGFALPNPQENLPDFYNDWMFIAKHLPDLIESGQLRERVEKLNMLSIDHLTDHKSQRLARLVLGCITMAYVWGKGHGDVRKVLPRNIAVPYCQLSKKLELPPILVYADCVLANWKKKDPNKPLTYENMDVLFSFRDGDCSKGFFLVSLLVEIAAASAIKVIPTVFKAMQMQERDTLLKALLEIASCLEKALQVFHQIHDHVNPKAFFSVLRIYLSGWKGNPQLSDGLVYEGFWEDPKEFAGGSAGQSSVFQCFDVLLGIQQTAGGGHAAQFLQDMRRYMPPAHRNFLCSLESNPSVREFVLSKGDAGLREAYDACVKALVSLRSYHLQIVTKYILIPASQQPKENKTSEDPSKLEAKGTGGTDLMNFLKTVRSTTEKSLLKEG
Data set [2] has as its system HEK-293T. Put plainly: Cytotoxicity against human HEK293T cells assessed as reduction in cell viability at 200 uM after 7 hrs by DAPI staining based assay. The method, boiled down: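 HEK 293T cells transiently transfected with hIDO1 (plus GFP plasmid), treated at 200 μM test compound with 2% final DMSO for 7 h at 37 °C; DMSO as negative control. Cells then washed in PBS, resuspended in PBS with 1 μg/mL DAPI and analysed immediately by flow cytometry to detect apoptotic cells.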

Data set [3] addresses T1, Indoleamine 2,3-dioxygenase 1. Kind of data set: Inhibition of human IDO1 expressed in HEK293T cells assessed as reduction in kynurenine production at 200 uM using L-tryptophan as substrate incubated for 7 hrs by HPLC analysis. It counts as cell-based. The procedure, abridged:
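HEK 293T cells transiently transfected with full-length hIDO1 in pcDNA6/myc-His (with GFP plasmid to check efficiency); 16–18 h later replated in phenol-red-free DMEM with 10% FBS, 1 mM pyruvate, and added 500 μM L-trp. Compound at 200 μM, 2% final DMSO, 7 h at 37 °C; stopped with TCA (4% final). Kynurenine read by p-DMAB absorbance at 480 nm or by HPLC.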
Target sequence in this assay (P14902 whole entry, looked up): as the sequence (P14902 whole entry) above

Data set [4] shares this target. Put plainly: Inhibition of human IDO1 expressed in HEK293T cells assessed as reduction in kynurenine production using L-tryptophan as substrate incubated for 7 hrs by HPLC analysis. It counts as cell-based.
Target sequence in this assay (P14902 whole entry): as above
Data set [5] shares this target. Put plainly: Inhibition of recombinant human IDO1 expressed in Escherichia coli Rosetta (DE3) cells assessed as reduction in kynurenine production using L-tryptophan as substrate at pH 7.4 incubated for 20 mins by HPLC analysis.
Target sequence in this assay (P14902 whole entry): as above

pIC50: −log10 of the molar value. Calls of active or inactive are those of the source. The calls are words filed in the database; no cut-off is given here.

What is called pIC50 is the IC50 on a negative log10 scale, so that one unit is a factor of ten. As for `Oc1ccc(Cl)cc1-n1ccnc1`, in data set [1], the pIC50 is 5.68. Moreover, the Activity entry in data set [2] was “Non-Toxic”. Further, the inhibition result in data set [3] was “inactive”. Regarding `Clc1cccc(-c2cnc[nH]2)c1`, in data set [1], the pIC50 is 5.59. Also, the Activity entry in data set [2] is given as “Non-Toxic”. In the case of `Clc1cccc(-c2nnn[nH]2)c1`, the pIC50 in data set [1] was 4.00. In data set [2], the Activity entry is given as “Non-Toxic”. `Oc1ccccc1-c1c[nH]nn1`: the pIC50 in data set [1] was 5.64. Moreover, the Activity entry in data set [2] is recorded as “Non-Toxic”. As to `Oc1ccc(Cl)cc1-c1nnn[nH]1`, the pIC50 in data set [1] was 4.80. Besides, in data set [2], the Activity entry is on record as “Non-Toxic”. `Clc1cccc(-c2c[nH]nn2)c1`: the pIC50 in data set [1] is 6.46. In data set [2], the Activity entry was “Non-Toxic”.

For `c1ccc(-c2nnn[nH]2)cc1`, the Activity result in data set [2] is on record as “Non-Toxic”. As to `Nc1ccc(Cl)cc1-c1nnc[nH]1`, the pIC50 in data set [1] was 7.46; in data set [4], 7.47. In data set [2], the Activity entry is reported as “Non-Toxic”. Turning to `Cn1cncc1-c1ccccc1`, in data set [2], the Activity entry is reported as “Non-Toxic”. On to `Cn1cncc1-c1cccc(Cl)c1`, for which the pIC50 in data set [1] was 4.89. For the same compound, the Activity result in data set [2] is listed as “Non-Toxic”. The corresponding values for `Nc1ccccc1-n1ccnc1` are 2.89 and “Non-Toxic”. As to `Oc1ccc(Cl)cc1-c1cnc[nH]1`, the Activity entry in data set [2] was “Non-Toxic”. Consider `Cn1cncc1-c1cc(Cl)ccc1N`, for which, in data set [1], the pIC50 is 2.92. For the same compound, the Activity result in data set [2] is listed as “Non-Toxic”. As for `Nc1ccccc1-c1c[nH]nn1`, the pIC50 in data set [1] was 4.48. The Activity in data set [2] turned out to be 30%. In the case of `Clc1cccc(-c2nnc[nH]2)c1`, the pIC50 in data set [1] is 4.51. In addition, the Activity entry in data set [2] is given as “Non-Toxic”. For the compound `Clc1cccc(-n2ccnc2)c1`, the pIC50 in data set [1] was 4.39. In addition, in data set [2], the Activity result is recorded as “Non-Toxic”. The corresponding values for `Oc1ccccc1-c1nnn[nH]1` are 3.15 and “Non-Toxic”. The corresponding values for `Cn1cncc1-c1ccccc1N` are 2.77 and “Non-Toxic”. For the compound `Oc1ccc(Cl)cc1-c1nnc[nH]1`, the pIC50 in data set [1] is 6.22. The Activity result in data set [2] was “Non-Toxic”.

As to `Nc1ccc(Cl)cc1-c1nnn[nH]1`, the negative logarithm of the IC50 (pIC50) in data set [1] was 6.66. In addition, the Activity result in data set [2] is reported as “Non-Toxic”. As to `Oc1ccccc1-c1c[nH]cn1`, in data set [2], the Activity entry is given as “Non-Toxic”. Regarding `Cn1cncc1-c1cc(Cl)ccc1O`, the pIC50 in data set [1] is 4.77. The Activity entry in data set [2] is reported as “Non-Toxic”. For `c1ccc(-c2cnn[nH]2)cc1`, the Activity entry in data set [2] is on record as “Non-Toxic”. With `Cn1cncc1-c1ccccc1O`, in data set [1], the pIC50 was 4.42. Besides, the Activity entry in data set [2] was “Non-Toxic”.

For `Nc1ccccc1-c1nnc[nH]1`, the pIC50 in data set [1] is 5.70. Also, the Activity result in data set [2] is reported as “Non-Toxic”. As to `Oc1ccc(Cl)cc1-c1c[nH]nn1`, in data set [2], the Activity entry is reported as “Non-Toxic”. In the case of `c1ccc(-c2nc[nH]n2)cc1`, in data set [2], the Activity result is recorded as “Non-Toxic”. Moreover, the pIC50 in data set [5] is 3.24.

Turning to `Nc1ccccc1-c1cnc[nH]1`, the pIC50 in data set [1] was 4.74. Further, in data set [2], the Activity entry is reported as “Non-Toxic”. Turning to `Nc1ccc(Br)cc1-c1nc[nH]n1`, in data set [1], the pIC50 is 7.70. Regarding `Oc1ccccc1-n1ccnc1`, the pIC50 in data set [1] was 4.80. Moreover, in data set [2], the Activity result is reported as “Non-Toxic”. Consider `c1ccc(-n2ccnc2)cc1`, for which the Activity entry in data set [2] is on record as “Non-Toxic”. Regarding `Nc1ccc(Cl)cc1-c1cnc[nH]1`, in data set [1], the pIC50 was 4.92. Also, in data set [2], the Activity result was “Non-Toxic”.

Take `Nc1ccc(Cl)cc1-n1ccnc1`: the pIC50 in data set [1] is 4.06. In data set [2], the Activity entry was “Non-Toxic”. Take `Nc1ccccc1-c1nnn[nH]1`: the pIC50 in data set [1] is 5.24. Besides, the Activity result in data set [2] is “Non-Toxic”. Consider `c1ccc(-c2c[nH]cn2)cc1`, for which, in data set [2], the Activity result is given as “Non-Toxic”. On to `Oc1ccccc1-c1nnc[nH]1`, for which, in data set [1], the pIC50 is 4.51. In addition, the Activity result in data set [2] is listed as “Non-Toxic”.

Take `Nc1ccc(Cl)cc1-c1cnn[nH]1`: in data set [1], the pIC50 is 5.82. In data set [2], the Activity worked out at 30%.

Values taken from ChEMBL document CHEMBL4834395, “Azole-Based Indoleamine 2,3-Dioxygenase 1 (IDO1) Inhibitors” (J Med Chem, 2021).
